Article PMC4330091 (Bioorganic & medicinal chemistry, 2014)
Where two headings read alike, the source gives them in different places. Marks after values point to notes of the source that are not given here.

How the values were obtained:
[1] = tested on: HT-29 colon cancer cell line; test: MTT anti-proliferative assay on HT-29; format: cell-based, human; details: read-out: IC50, HT-29
[2] = tested on: MCF-7 breast cancer cell line; test: MTT anti-proliferative assay on MCF-7; format: cell-based, human; details: read-out: IC50, MCF-7
[3] = tested on: MCF-10A non-tumorigenic human breast epithelial cell line; test: MTT anti-proliferative assay on MCF-10A; format: cell-based; details: read-out: IC50, MCF-10A
[4] = tested on: MCF-7 breast cancer cell line; details: cited from earlier work; for IC50: read-out: IC50, MCF-7, MTT assay, 72 h drug exposure
[5] = tested on: MCF-10A non-tumorigenic human breast epithelial cell line; details: cited from earlier work
[6] = Cyclic voltammetry in CH3CN; format: physicochemical; details: 0.1 M [NBu4n]PF6, 100 mV/s, vs Ag/AgCl
How it was run: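 Test compound dissolved at 2 × 10⁻³ M in deoxygenated CH3CN with 0.1 M [NBuⁿ₄]PF₆ as supporting electrolyte; cyclic voltammograms recorded on these solutions.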

[7] = tested on: MCF-7; test: ROS production; format: cell-based, human; details: MCF-7, 72 h
[8] = tested on: MCF-7 cells
[9] = tested on: MCF-7 cells; test: Cytokinesis-block micronucleus assay; details: for % Binucleated cells (Mitotic rate) / Micronucleus (MNi) (mean ± SD): 72 h treatment; for % Binucleated cells (Mitotic rate): MCF-7, mean (SD); for increase in micronucleus forming activity compared to control (untreated cells): MCF-7; for Micronucleus (MNi) (mean ± SD): micronucleated cells in 500 binucleated MCF-7 cells
[10] = tested on: HT-29 colon cancer cell line; details: read-out: IC50, HT-29; MTT assay, 72 h drug exposure; cited from earlier work
[11] = CH3CN, vs Ag/AgCl, cited from earlier work
[12] = tested on: MCF-7 cells; details: ref 35 (Yared et al.); cited from earlier work
[13] = MTT assay, 72 h drug exposure, SD in parenthesis
[14] = ref 13. Dalton Trans. 40 (2011) 9557–9565
[15] = ref 14. J. Organometal. Chem 749 (2014) 204–214

O=C(O)[c-]1cccc1.O=C(O)[c-]1cccc1.[Fe+2] [1-1′ferrocenedicarboxilic acid]
IC50 [1, 13]: 410 µM

O=C(O)Cc1ccc[cH-]1.[Fe+2].c1cc[cH-]c1 [Ferroceneacetic acid]
IC50 [2, 13]: 590 µM | IC50 [3, 13]: 86 µM | IC50 [1, 13]: 253 µM

Oc1ccc(-n2cccc2)cc1 [4-(1H-pyrrol-1yl)phenol]
IC50 ([2]; Homo sapiens, MCF7, 72 h): 249 µM | IC50 ([3]; Homo sapiens, MCF-10A, 72 h): 553 µM | IC50 ([1]; Homo sapiens, HT-29, 72 h): 211 µM

O=C(Oc1ccc(-n2cccc2)cc1)[c-]1cccc1.[Fe+2].c1cc[cH-]c1 [Fc-CO2-Ph-4-Py, 4-(1H-pyrrol-1-yl)phenyl ferrocenecarboxylate]
anti-proliferative activity (in words) ([4]; hormone-dependent breast cancer cell line MCF-7): high anti-proliferative activity | anti-proliferative activity (in words) ([5]; non-tumorigenic human breast epithelial cell line MCF-10A): high anti-proliferative activity

O=C(Oc1ccc(-n2cccc2)cc1)[c-]1cccc1.O=C(Oc1ccc(-n2cccc2)cc1)[c-]1cccc1.[Fe+2] [Fc-(CO2-Ph-4-Py)2, 1,1′-4-(1H-pyrrol-1-yl)phenyl ferrocenedicarboxylate]
IC50 [2, 13]: 45.5 µM | IC50 [3, 13]: 298 µM | IC50 [1, 13]: 189 µM | E1/2 [6]: 910 mV | Epa [6]: 958 mV | Epc [6]: 862 mV | ΔE [6]: 96 mV | ROS production (in words) [7]: significant increase | Micronucleus (MNi) (mean ± SD) [8]: 15 (1) ^** | increase in micronucleus forming activity compared to control (untreated cells) [8]: up to 5 fold | increase in micronucleus-forming activity [8]: up to 5 fold | % Binucleated cells (Mitotic rate) ([9]; 0.1 μM): 18 (7) ^* % | % Binucleated cells (Mitotic rate) ([9]; 1 μM): 33 (13) ^* % | % Binucleated cells (Mitotic rate) ([9]; 10 μM): 25 (6) ^* %

C[C@]12CC[C@@H]3c4ccc(OC(=O)[c-]5cccc5)cc4CC[C@H]3[C@@H]1CC[C@@H]2O.[Fe+2].c1cc[cH-]c1 [Fc-CO2-estradiol, ferrocenoyl 17β-hydroxy-estra-1,3,5(10)-trien-3-olate]
IC50 [3, 13]: 119 µM | ROS production (in words) [7]: significant increase | IC50 [4]: 9 µM | IC50 [10]: 24.4 µM | E1/2 [11, 14]: 756 mV | Epa [11, 14]: 801 mV | Epc [11, 14]: 711 mV | ΔE [11, 14]: 90 mV | % Binucleated cells (Mitotic rate) ([9]; 0.01 μM): 33 (2) ^* % | increase in micronucleus forming activity compared to control (untreated cells) ([9]; 0.01 μM): 3 fold | % Binucleated cells (Mitotic rate) ([9]; 0.1 μM): 39 (9) ^* % | Micronucleus (MNi) (mean ± SD) ([9]; 0.1 μM): 25 | increase in micronucleus forming activity compared to control (untreated cells) ([9]; 0.1 μM): 4 fold | % Binucleated cells (Mitotic rate) ([9]; 1 μM): 34 (9) ^* % | Micronucleus (MNi) (mean ± SD) ([9]; 1 μM): 29 | increase in micronucleus forming activity compared to control (untreated cells) ([9]; 1 μM): 4 fold | increase in micronucleus-forming activity ([9]; concentration near IC50, MCF-7): up to 4 fold

[Fe+2].c1cc[cH-]c1.c1cc[cH-]c1 [Fc/Fc^+, ferrocene]
E1/2 [6]: 454 mV | Epa [6]: 494 mV | Epc [6]: 414 mV | ΔE [6]: 80 mV

COS(C)(=O)=O [MMS, methyl methane sulphonate]
% Binucleated cells (Mitotic rate) ([9]; 94.4 μM): 28 (3) ^* % | Micronucleus (MNi) (mean ± SD) ([9]; 94.4 μM): 62 (6) ^***

O=C(Oc1ccc(Br)cc1)[c-]1cccc1.[Fe+2].c1cc[cH-]c1 [Fc-CO2-Ph-4-Br, 4-bromophenyl ferrocenecarboxylate]
IC50 [4]: 9.2 µM | IC50 ([5]; read-out: IC50, MCF-10A, MTT assay, 72 h drug exposure): 353 µM | IC50 [10]: 24 µM | E1/2 [11, 15]: 532 mV | Epa [11, 15]: 580 mV | Epc [11, 15]: 484 mV | ΔE [11, 15]: 96 mV

F[B-](F)(F)F.[Fe+3].c1cc[cH-]c1.c1cc[cH-]c1 [Ferricenium tetrafluoroborate]
IC50 [4]: 150 µM | IC50 [10]: 180 µM

C[C@]12CC[C@@H]3c4ccc(O)cc4CC[C@H]3[C@@H]1CC[C@@H]2O [β-estradiol]
increase in the micronucleus-forming activity [12]: 3 fold
